This note sets out measurements from ChEMBL document CHEMBL2021927, “Synthesis and evaluation of the cytotoxicities of tetraindoles: observation that the 5-hydroxy tetraindole (SK228) induces G₂ arrest and apoptosis in human breast cancer cells” (J Med Chem, 2012).

Data set [1] concerns MDA-MB-231. Description: Cell cycle arrest in human MDA-MB-231 cells at accumulation at G1 phase at 0.8 uM after 24 hrs by propidium iodide staining-based flow cytometric analysis (reference value: 48%). In kind it is functional. (Flow cytometry measures light scatter and fluorescence of single cells or particles in a stream.)
Data set [2] concerns MDA-MB-231. Description: Antiproliferative activity against human MDA-MB-231 cells assessed as decrease in cell count after 72 hrs by trypan blue dye exclusion assay. It is filed as functional, cell-based. In short, it runs like this: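 MDA-MB-231 cells seeded at 2 × 10^5 per well in 6-well plates, treated 24 h later in triplicate with compound (0.1–0.8 μM) or DMSO vehicle in 10% FBS DMEM/F12. Cells harvested by trypsinization at 24, 48 and 72 h, stained with 0.4% trypan blue and counted on a hemocytometer; three independent experiments.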

Data set [3] deals with SW48. Description: Selectivity ratio of IC50 for human Detroit 551 cells to IC50 for human SW48 cells.
Data set [4] relates to MDA-MB-231. Description: Cell cycle arrest in human MDA-MB-231 cells at accumulation at S phase at 0.8 uM after 48 hrs by propidium iodide staining-based flow cytometric analysis (reference value: 20%). It is filed as functional.
Another data set deals with MDA-MB-361. Description: Growth inhibition of human MDA-MB-361 cells after 48 hrs by MTT assay. In kind it is functional, cell-based. The conditions noted are these: MDA-MB-361, 48 h. On the technique in general: Tetrazolium assays rely on reduction of a dye to a coloured formazan, in cell work by metabolically active cells.
In another data set the test system is Detroit 551. Description: Growth inhibition of human Detroit 551 cells after 48 hrs by MTT assay. In kind it is cell-based. The conditions noted are these: Detroit 551, 48 h.
Data set [5] relates to MDA-MB-231. Kind of data set: Induction of apoptosis in human MDA-MB-231 cells assessed as DNA ladder formation at 0.4 to 1.6 uM after 48 hrs by agarose gel electrophoretic analysis. In kind it is functional, cell-based. Put shortly: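 MDA-MB-231 cells seeded at 1 × 10^6 per dish, treated 24 h later with 0, 0.4, 0.8, 1.2 or 1.6 μM or DMSO for 48 h at 37 °C, 5% CO2. Cells lysed in TE buffer with 0.25% NP40 (pH 7.5). Lysate digested with RNase A then proteinase K, each 1 h at 37 °C. DNA resolved on 1.8% agarose gel.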

For data set [6], the system named is SW48. Kind of data set: Growth inhibition of human SW48 cells after 48 hrs by MTT assay. The conditions noted are these: SW48, 48 h. In kind it is functional, cell-based.
The subject of data set [7] is MDA-MB-231. Description: Cell cycle arrest in human MDA-MB-231 cells at accumulation at G1 phase at 0.8 uM after 48 hrs by propidium iodide staining-based flow cytometric analysis (reference value: 45%). It is filed as functional.
The subject of another data set is SW480. Description: Selectivity ratio of IC50 for human Detroit 551 cells to IC50 for human SW480 cells.
The test system of data set [8] is MDA-MB-231. Description: Increase in cyclin B1 expression in human MDA-MB-231 cells after 24 hrs by Western blot analysis. In kind it is functional, cell-based. Put shortly:
(§1)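 MDA-MB-231 cells treated with 0.2, 0.4 or 0.8 μM for 24 and 48 h. Attached and floating cells were lysed in RIPA-type buffer with protease inhibitors, and protein was quantified by BCA. Equal protein was run on 10%/15% SDS-PAGE and transferred to nitrocellulose. Blots were probed 1 h at room temperature for phospho-cdc2, cyclin B1, caspase-3, bak/bcl-2 or actin loading control, with HRP secondary and ECL detection.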
On the technique in general: In western blotting, separated proteins are transferred to a membrane and probed.

For data set [9], the system named is MDA-MB-231. Description: Selectivity ratio of IC50 for human MT10 cells to IC50 for human MDA-MB-231 cells. In short, it runs like this: (§2)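 Ratio of the IC50 in normal M10 cells to the IC50 in each cancer line. […] The paper reports the fold difference as the normal-cell to tumour-cell IC50 ratio.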
The nature of data set [10]: Selectivity ratio of IC50 for human MT10 cells to IC50 for human U87MG cells. It is filed as ADME, cell-based, U-87MG ATCC. The conditions noted are these: MT10 cells and U87MG cells, read-out: Ratio IC50. In short, it runs like this: as §2
In data set [11] the test system is MDA-MB-231. Kind of data set: Cell cycle arrest in human MDA-MB-231 cells at accumulation at subG1 phase at 0.8 uM after 48 hrs by propidium iodide staining-based flow cytometric analysis (reference value: 3%). It is filed as functional.
The subject of another data set is MCF7. Kind of data set: Growth inhibition of human MCF7 cells after 48 hrs by MTT assay. It is filed as functional, cell-based. The conditions noted are these: MCF7, 48 h.
In data set [12] the test system is MDA-MB-231. Description: Induction of apoptosis in human MDA-MB-231 cells assessed as bak protein level after 48 hrs by Western blot analysis. In kind it is functional, cell-based. In short, it runs like this:
as §1

Data set [13] in a line: Growth inhibition of human M10 cells after 48 hrs by MTT assay. In kind it is cell-based. The conditions noted are these: M10, 48 h.

pIC50: −log10 of the molar value. The source made the active and inactive calls. The rule behind the calls is not given here.

As for `Oc1ccc2[nH]cc(C(c3ccc(C(c4c[nH]c5ccc(O)cc45)c4c[nH]c5ccc(O)cc45)cc3)c3c[nH]c4ccc(O)cc34)c2c1`, the Activity in the data set on MDA-MB-231 [1] was 31%; in the data set on MDA-MB-231 [2], “Dose-dependent effect”; in the data set with MDA-MB-231 [4] it was 20%; in the data set on MDA-MB-231 [7], 25%; with MDA-MB-231 [8], “Dose-dependent effect”; with MDA-MB-231 [11] it was 21%. In addition, the Ratio IC50 is greater than 22.7 in the data set on SW48 [3], greater than 54 in the data set on SW480 and 12.9 in the data set with MDA-MB-231 [9]. In addition, the negative logarithm of the IC50 (pIC50) (usually −log10 of the IC50, conventionally taken in molar units) with MDA-MB-361 is 5.68; in the data set with Detroit 551 it was less than 4.70; in the data set on SW48 [6] it was 6.06; with MCF7 it was 6.06; in data set [13], 5.24. The outcome with MDA-MB-231 [5] and with MDA-MB-231 [12] was Active. Besides, in data set [10], the selectivity ratio came out at 2.
